Measured values taken from ChEMBL document CHEMBL1149257, “Tetrasubstituted imidazole inhibitors of cytokine release: probing substituents in the N-1 position” (J Med Chem, 2004).

How the values were obtained:
[1] = target: Mitogen-activated protein kinase 14 (Homo sapiens, UniProt Q16539); assay: Inhibition of mitogen-activated protein kinase p38 alpha
Blood [2] = assay: Inhibition of LPS-induced IL1 beta production in human whole blood; assay type: functional, tissue-based
Summary of the method: (§1)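 Fresh blood from healthy human donors, preincubated 15 min at 37 °C, 5% CO2, with serially diluted compound in Cremophor EL/ethanol (1:1); 1% Cremophor EL/ethanol as control. Stimulated with LPS 1 μg/mL for 4 h at 37 °C, stopped on ice and centrifuged. TNFα and IL-1β in the supernatant measured by ELISA. IC50 from percent reduction versus control; mean of two independent experiments unless stated.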

Blood [3] = assay: Inhibition of LPS-induced TNFalpha production in human whole blood; assay type: functional, tissue-based; summary of the method: as §1
CYP1A2 = target: T1, CYP1A2 (Homo sapiens, UniProt P05177); assay: Inhibition of human liver CYP1A2 at 10 uM; assay type: ADME
T1 sequence (P05177 whole entry): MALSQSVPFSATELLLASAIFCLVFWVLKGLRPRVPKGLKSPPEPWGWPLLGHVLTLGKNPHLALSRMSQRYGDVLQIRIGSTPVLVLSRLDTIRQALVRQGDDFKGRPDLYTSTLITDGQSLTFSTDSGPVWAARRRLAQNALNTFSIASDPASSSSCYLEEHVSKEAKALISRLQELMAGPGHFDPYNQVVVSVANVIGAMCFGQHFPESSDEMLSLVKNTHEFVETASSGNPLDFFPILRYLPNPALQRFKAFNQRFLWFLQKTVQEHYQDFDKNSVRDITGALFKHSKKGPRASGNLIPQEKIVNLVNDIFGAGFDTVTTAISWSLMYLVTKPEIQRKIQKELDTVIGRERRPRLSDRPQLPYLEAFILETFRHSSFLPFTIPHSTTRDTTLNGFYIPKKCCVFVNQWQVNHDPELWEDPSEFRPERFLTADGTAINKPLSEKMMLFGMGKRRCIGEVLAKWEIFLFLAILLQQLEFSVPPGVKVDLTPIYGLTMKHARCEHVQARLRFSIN
Summary of the method: (§2)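 Each isoform tested with the compound at a single concentration of 10 μM in phosphate buffer (pH 7.4) containing 0.1% DMSO; read out as percent inhibition of enzyme activity. Other conditions follow a previously reported protocol.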

CYP2C9 = CYP2C9 (Homo sapiens, UniProt P11712); assay: Inhibition of human liver CYP2C9 at 10 uM; assay type: ADME; summary of the method: as §2
Sequence of CYP2C9 (P11712 whole entry): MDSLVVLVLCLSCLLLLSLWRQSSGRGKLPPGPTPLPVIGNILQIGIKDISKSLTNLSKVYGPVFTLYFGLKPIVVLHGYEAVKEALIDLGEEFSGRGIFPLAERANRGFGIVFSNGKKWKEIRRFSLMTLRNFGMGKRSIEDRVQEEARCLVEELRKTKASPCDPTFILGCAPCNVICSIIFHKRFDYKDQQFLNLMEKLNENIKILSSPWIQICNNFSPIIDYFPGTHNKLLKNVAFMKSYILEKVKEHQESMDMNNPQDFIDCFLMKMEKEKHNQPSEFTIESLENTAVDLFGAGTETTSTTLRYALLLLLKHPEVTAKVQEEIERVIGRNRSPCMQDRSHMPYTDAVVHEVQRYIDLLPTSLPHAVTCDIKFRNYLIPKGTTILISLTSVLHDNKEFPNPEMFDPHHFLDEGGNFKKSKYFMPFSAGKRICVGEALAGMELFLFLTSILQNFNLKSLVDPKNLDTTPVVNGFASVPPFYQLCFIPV

CYP2C19 = CYP2C19 (Homo sapiens, UniProt P33261); assay: Inhibition of human liver CYP2C19 at 10 uM; assay type: ADME; summary of the method: as §2
Sequence of CYP2C19 (P33261 whole entry): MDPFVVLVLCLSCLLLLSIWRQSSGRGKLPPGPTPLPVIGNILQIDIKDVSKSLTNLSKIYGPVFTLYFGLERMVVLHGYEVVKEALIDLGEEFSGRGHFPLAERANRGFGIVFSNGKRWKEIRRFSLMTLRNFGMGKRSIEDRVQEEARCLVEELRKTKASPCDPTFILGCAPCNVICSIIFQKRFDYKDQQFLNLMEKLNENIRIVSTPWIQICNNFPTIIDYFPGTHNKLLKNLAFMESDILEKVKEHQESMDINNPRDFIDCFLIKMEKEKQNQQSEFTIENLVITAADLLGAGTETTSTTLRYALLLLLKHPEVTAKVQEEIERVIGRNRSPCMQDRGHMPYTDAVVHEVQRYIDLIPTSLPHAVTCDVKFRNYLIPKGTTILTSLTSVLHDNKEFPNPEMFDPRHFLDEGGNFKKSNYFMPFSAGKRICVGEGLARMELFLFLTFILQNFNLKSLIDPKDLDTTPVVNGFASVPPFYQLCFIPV

CYP2D6 = CYP2D6 (Homo sapiens, UniProt P10635); assay: Inhibition of human liver CYP2D6 at 10 uM; assay type: ADME; summary of the method: as §2
Sequence of CYP2D6 (P10635 whole entry): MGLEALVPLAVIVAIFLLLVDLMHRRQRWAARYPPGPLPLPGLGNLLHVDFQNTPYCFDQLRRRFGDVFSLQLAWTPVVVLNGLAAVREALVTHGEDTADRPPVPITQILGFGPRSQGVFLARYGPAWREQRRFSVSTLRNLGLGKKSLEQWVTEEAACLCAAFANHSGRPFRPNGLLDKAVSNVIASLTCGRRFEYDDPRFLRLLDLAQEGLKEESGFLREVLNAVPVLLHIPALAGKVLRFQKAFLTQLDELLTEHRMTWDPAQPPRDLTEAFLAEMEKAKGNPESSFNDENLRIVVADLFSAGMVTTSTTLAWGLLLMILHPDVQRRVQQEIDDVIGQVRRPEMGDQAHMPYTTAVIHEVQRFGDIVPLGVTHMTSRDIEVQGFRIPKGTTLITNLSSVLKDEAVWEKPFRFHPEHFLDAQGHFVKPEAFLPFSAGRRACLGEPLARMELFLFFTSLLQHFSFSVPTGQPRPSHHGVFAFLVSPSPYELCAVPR

CYP3A4 = CYP3A4 (Homo sapiens, UniProt P08684); assay: Inhibition of human liver CYP3A4 at 10 uM; assay type: ADME; summary of the method: as §2
Sequence of CYP3A4 (P08684 whole entry): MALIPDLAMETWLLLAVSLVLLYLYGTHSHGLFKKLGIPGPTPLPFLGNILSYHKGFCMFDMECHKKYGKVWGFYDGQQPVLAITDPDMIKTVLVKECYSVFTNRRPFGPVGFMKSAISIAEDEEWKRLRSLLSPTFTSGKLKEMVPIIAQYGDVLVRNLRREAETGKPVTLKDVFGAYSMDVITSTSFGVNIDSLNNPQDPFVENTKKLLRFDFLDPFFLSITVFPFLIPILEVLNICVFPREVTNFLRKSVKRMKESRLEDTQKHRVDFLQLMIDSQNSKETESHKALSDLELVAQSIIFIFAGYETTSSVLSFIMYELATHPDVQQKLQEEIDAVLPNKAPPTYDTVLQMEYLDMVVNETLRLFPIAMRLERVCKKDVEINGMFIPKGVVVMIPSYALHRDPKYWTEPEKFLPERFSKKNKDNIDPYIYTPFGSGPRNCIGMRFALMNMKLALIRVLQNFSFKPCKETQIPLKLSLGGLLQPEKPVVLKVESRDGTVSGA

Sequence of Mitogen-activated protein kinase 14 (Q16539 whole entry): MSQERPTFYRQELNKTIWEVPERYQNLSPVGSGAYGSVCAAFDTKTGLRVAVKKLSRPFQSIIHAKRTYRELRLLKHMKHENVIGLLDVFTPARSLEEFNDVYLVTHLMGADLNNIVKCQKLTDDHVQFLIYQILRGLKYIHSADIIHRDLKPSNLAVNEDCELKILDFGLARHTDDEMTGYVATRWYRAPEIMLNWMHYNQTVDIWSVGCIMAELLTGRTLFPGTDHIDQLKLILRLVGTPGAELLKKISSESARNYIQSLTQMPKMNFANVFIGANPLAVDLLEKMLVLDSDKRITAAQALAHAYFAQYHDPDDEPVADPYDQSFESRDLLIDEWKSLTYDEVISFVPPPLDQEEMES

SMILES	IC50 [1] [µM]	further results
CSc1nc(-c2ccc(F)cc2)c(-c2ccnc(NC(C)=O)c2)n1CCN1CCCCC1	1.34	IC50 (Blood [2]): > 10 µM; IC50 (Blood [3]): > 10 µM; inhibition at 10 µM (CYP1A2): 12%; inhibition at 10 µM (CYP2C9): 5%; inhibition at 10 µM (CYP2C19): 41%; inhibition at 10 µM (CYP2D6): 77.5%; inhibition at 10 µM (CYP3A4): 97%
CC(=O)Nc1cc(-c2c(-c3ccc(F)cc3)nc(SCCC(=O)N3CCOCC3)n2CCCO)ccn1	9.5	
CC(=O)Nc1cc(-c2c(-c3ccc(F)cc3)nc(SCCC(=O)N3CCOCC3)n2CCO)ccn1	2.51	
C=CCOCCn1c(SC)nc(-c2ccc(F)cc2)c1-c1ccnc(NC(C)=O)c1	1.85	IC50 (Blood [2]): 48.5 µM; IC50 (Blood [3]): > 100 µM
CC(=O)Nc1cc(-c2c(-c3ccc(F)cc3)nc(SCCCC(=O)N3CCOCC3)n2CCO)ccn1	2	
CC(=O)Nc1cc(-c2c(-c3ccc(F)cc3)nc(SCc3ccc([S+](C)[O-])cc3)n2CCN2CCCCC2)ccn1 (stereo not given)	4.43	
COCCCn1c(SCc2ccc([S+](C)[O-])cc2)nc(-c2ccc(F)cc2)c1-c1ccnc(NC(C)=O)c1 (stereo not given)	1.31	
CC(=O)NCCn1c(SCc2ccc([S+](C)[O-])cc2)nc(-c2ccc(F)cc2)c1-c1ccnc(NC(C)=O)c1 (stereo not given)	> 10	
CSc1nc(-c2ccc(F)cc2)c(-c2ccnc(NC(C)=O)c2)n1CCO	0.398	IC50 (Blood [2]): 33.2 µM; IC50 (Blood [3]): 35.8 µM
CC(=O)Nc1cc(-c2c(-c3ccc(F)cc3)nc(SCc3ccc([S+](C)[O-])cc3)n2CCO)ccn1 (stereo not given)	2.24	
CSc1nc(-c2ccc(F)cc2)c(-c2ccnc(NC(C)=O)c2)n1CCN1CCOCC1	2.03	IC50 (Blood [2]): > 10 µM; IC50 (Blood [3]): > 10 µM
C#CCOCCn1c(SC)nc(-c2ccc(F)cc2)c1-c1ccnc(NC(C)=O)c1	0.666	IC50 (Blood [2]): 13.9 µM; IC50 (Blood [3]): 40 µM
CSCCn1c(SC)nc(-c2ccc(F)cc2)c1-c1ccnc(NC(C)=O)c1	0.431	IC50 (Blood [2]): 36.4 µM; IC50 (Blood [3]): 44.2 µM
CC(=O)Nc1cc(-c2c(-c3ccc(F)cc3)nc(SCc3ccc([S+](C)[O-])cc3)n2CCOCCO)ccn1 (stereo not given)	> 10	
COCCn1c(SCCC(=O)N2CCOCC2)nc(-c2ccc(F)cc2)c1-c1ccnc(NC(C)=O)c1	0.46	
CSc1nc(-c2ccc(F)cc2)c(-c2ccnc(NC(C)=O)c2)n1CC1COC(C)(C)O1 (stereo not given)	3.73	
CC(=O)Nc1cc(-c2c(-c3ccc(F)cc3)nc(SCc3ccc([S+](C)[O-])cc3)n2C)ccn1 (stereo not given)	5.85	
CSc1nc(-c2ccc(F)cc2)c(-c2ccnc(NC(C)=O)c2)n1CCCO	0.813	IC50 (Blood [2]): 13.8 µM; IC50 (Blood [3]): 20.5 µM

SMILES	IC50 [1] [µM]	further results
COCCCn1c(SCCC(=O)N2CCOCC2)nc(-c2ccc(F)cc2)c1-c1ccnc(NC(C)=O)c1	> 10	
C=CCOCCn1c(SCc2ccc([S+](C)[O-])cc2)nc(-c2ccc(F)cc2)c1-c1ccnc(NC(C)=O)c1 (stereo not given)	> 10	
CCOC(=O)N1CCC(n2c(SC)nc(-c3ccc(F)cc3)c2-c2ccnc(NC(C)=O)c2)CC1	> 10	
C#CCOCCn1c(SCc2ccc([S+](C)[O-])cc2)nc(-c2ccc(F)cc2)c1-c1ccnc(NC(C)=O)c1 (stereo not given)	4.97	
CC(=O)Nc1cc(-c2c(-c3ccc(F)cc3)nc(SCc3ccc([S+](C)[O-])cc3)n2C2CC(C)(C)NC(C)(C)C2)ccn1 (stereo not given)	> 10	
CSc1nc(-c2ccc(F)cc2)c(-c2ccnc(NC(C)=O)c2)n1CC(C)O (stereo not given)	8.69	
CSc1nc(-c2ccc(F)cc2)c(-c2ccnc(NC(C)=O)c2)n1CCCN1CCOCC1	6.28	
COCCn1c(SCc2ccc([S+](C)[O-])cc2)nc(-c2ccc(F)cc2)c1-c1ccnc(NC(C)=O)c1 (stereo not given)	0.15	
CC(=O)Nc1cc(-c2c(-c3ccc(F)cc3)nc(SCc3ccc([S+](C)[O-])cc3)n2CC(C)O)ccn1 (stereo not given)	> 10	
CSc1nc(-c2ccc(F)cc2)c(-c2ccnc(NC(C)=O)c2)n1CCNC(C)=O	7.29	
COC(Cn1c(SC)nc(-c2ccc(F)cc2)c1-c1ccnc(NC(C)=O)c1)OC	4.1	
CC(=O)Nc1cc(-c2c(-c3ccc(F)cc3)nc(SCc3ccc([S+](C)[O-])cc3)n2CCCN2CCOCC2)ccn1 (stereo not given)	> 10	
CSCCn1c(SCc2ccc([S+](C)[O-])cc2)nc(-c2ccc(F)cc2)c1-c1ccnc(NC(C)=O)c1 (stereo not given)	2.38	
CSc1nc(-c2ccc(F)cc2)c(-c2ccnc(NC(C)=O)c2)n1CCN(C)C	2.41	
CSc1nc(-c2ccc(F)cc2)c(-c2ccnc(NC(C)=O)c2)n1CCOCCO	8.48	IC50 (Blood [2]): > 100 µM; IC50 (Blood [3]): > 100 µM; inhibition at 10 µM (CYP1A2): 0%; inhibition at 10 µM (CYP2C9): 18.5%; inhibition at 10 µM (CYP2C19): 19%; inhibition at 10 µM (CYP2D6): 0%; inhibition at 10 µM (CYP3A4): 38%
COCCCn1c(SC)nc(-c2ccc(F)cc2)c1-c1ccnc(NC(C)=O)c1	0.205	IC50 (Blood [2]): 18.2 µM; IC50 (Blood [3]): 17.8 µM
COCCn1c(SC)nc(-c2ccc(F)cc2)c1-c1ccnc(NC(C)=O)c1	0.218	IC50 (Blood [2]): 30.5 µM; IC50 (Blood [3]): 32.8 µM; inhibition at 10 µM (CYP1A2): 0%; inhibition at 10 µM (CYP2C9): 23.5%; inhibition at 10 µM (CYP2C19): 70.5%; inhibition at 10 µM (CYP2D6): 3.5%; inhibition at 10 µM (CYP3A4): 62%
